What was measured:
[1] = Volume of distribution at steady state in Sprague-Dawley rat 1 mg/kg, iv administered as single dose by LC/MS/MS utilizing electrospray ionization method; type: ADME, organism-based; design: dose 1 mg/kg, route intravenous; settings: in vivo, read-out: Vdss
[2] = target: T1, Muscarinic acetylcholine receptor M5 (Homo sapiens) (UniProt P08912); experiment: Displacement of [3H]NMS from human muscarinic acetylcholine receptor subtype 5 expressed in CHO cell membranes assessed as radioligand binding level by scintillation counting method
T1 sequence (whole entry): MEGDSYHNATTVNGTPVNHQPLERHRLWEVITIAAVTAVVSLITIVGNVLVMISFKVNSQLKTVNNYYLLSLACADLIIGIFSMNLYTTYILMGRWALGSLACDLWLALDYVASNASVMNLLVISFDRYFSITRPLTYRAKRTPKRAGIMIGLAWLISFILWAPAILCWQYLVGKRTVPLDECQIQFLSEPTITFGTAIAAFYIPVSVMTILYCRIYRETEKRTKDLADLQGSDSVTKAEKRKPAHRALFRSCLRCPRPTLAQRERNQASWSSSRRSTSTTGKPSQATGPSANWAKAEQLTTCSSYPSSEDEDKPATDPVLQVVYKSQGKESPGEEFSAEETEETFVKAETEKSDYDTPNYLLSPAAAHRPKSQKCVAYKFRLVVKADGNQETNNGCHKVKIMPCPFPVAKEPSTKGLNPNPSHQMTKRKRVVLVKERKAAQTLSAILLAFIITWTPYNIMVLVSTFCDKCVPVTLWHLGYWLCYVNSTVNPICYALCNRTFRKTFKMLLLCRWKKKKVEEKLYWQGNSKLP

[3] = target: T1, Muscarinic acetylcholine receptor M5 (Homo sapiens); experiment: Positive allosteric modulator activity at human muscarinic acetylcholine receptor subtype 5 expressed in CHO cell membranes assessed as fold shift in acetylcholine binding affinity by [3H]NMS binding based scintillation counting method
Plasma [4] = experiment: Fraction unbound in rat plasma at 5 uM incubated for 4 hrs at 37 degC by equilibrium dialysis based LC/MS/MS analysis; type: ADME, cell-free
In short: (§1)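 Fraction unbound measured in rat and human plasma and in rat brain homogenate.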

[5] = target: T2, Muscarinic acetylcholine receptor M4 (Homo sapiens, UniProt P08173); experiment: Activity at human muscarinic acetylcholine receptor subtype 4 expressed in CHO cells co-transfected with chimeric Gqi5 by calcium mobilization assay; type: functional, cell-based
T2 sequence (P08173 whole entry): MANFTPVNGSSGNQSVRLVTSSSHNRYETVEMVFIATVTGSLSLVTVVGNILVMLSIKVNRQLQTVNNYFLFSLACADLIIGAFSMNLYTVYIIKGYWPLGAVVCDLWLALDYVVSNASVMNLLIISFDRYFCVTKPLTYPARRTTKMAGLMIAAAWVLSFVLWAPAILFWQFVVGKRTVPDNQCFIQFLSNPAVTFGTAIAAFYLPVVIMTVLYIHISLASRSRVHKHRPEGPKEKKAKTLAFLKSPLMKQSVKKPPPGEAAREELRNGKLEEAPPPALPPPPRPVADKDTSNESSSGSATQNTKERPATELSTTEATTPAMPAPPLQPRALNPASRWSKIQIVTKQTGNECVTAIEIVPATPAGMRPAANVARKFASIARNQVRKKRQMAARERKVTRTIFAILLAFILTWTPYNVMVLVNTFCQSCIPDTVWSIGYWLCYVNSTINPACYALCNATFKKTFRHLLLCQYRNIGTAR
In short: (§2)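 Muscarinic subtype selectivity by fluorescence calcium mobilization in highly expressing CHO lines with similar receptor levels; Gi/o-coupled M2 and M4 cells co-transfected with chimeric Gqi5 to couple to Ca2+ mobilization. Read-outs are PAM EC50 and ACh max response. Mean ± SEM of at least three independent determinations.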

Plasma [6] = experiment: Fraction unbound in human plasma at 5 uM incubated for 4 hrs at 37 degC by equilibrium dialysis based LC/MS/MS analysis; type: ADME, cell-free; in short: as §1
[7] = target: T3, Muscarinic acetylcholine receptor M2 (Rattus norvegicus, UniProt P10980); experiment: Activity at rat muscarinic acetylcholine receptor subtype 2 expressed in CHO cells co-transfected with chimeric Gqi5 by calcium mobilization assay; type: functional, cell-based; in short: as §2
T3 sequence (P10980 whole entry): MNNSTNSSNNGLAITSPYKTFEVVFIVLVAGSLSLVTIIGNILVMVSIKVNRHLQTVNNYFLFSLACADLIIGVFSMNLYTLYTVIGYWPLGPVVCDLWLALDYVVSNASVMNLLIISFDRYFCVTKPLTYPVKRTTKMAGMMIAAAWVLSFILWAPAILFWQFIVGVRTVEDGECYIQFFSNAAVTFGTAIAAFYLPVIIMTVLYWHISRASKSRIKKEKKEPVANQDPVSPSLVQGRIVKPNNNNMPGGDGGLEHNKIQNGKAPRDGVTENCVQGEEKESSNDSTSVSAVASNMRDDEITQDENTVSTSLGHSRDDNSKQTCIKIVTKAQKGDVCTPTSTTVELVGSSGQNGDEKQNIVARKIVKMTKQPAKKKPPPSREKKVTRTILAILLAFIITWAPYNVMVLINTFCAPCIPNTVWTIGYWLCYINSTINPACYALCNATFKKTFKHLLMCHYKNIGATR

[8] = target: T1, Muscarinic acetylcholine receptor M5 (Homo sapiens); experiment: Positive allosteric modulator activity at human muscarinic acetylcholine receptor subtype 5 expressed in CHO cells by calcium mobilization assay relative to acetylcholine; type: functional, cell-based
Rattus norvegicus = experiment: Unbound brain-to-plasma concentration ratio in Sprague-Dawley rat 1 mg/kg, iv administered as single dose after 15 mins by LC/MS/MS utilizing electrospray ionization method; type: ADME, organism-based; design: dose 1 mg/kg, route intravenous; settings: 0.25 h
In short: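 Male Sprague–Dawley rats (n = 3) dosed 1 mg/kg intravenously. Brain and plasma levels at 15 min after administration give Kp. Kp,uu is the unbound brain-plasma partition coefficient.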

[9] = target: T4, Muscarinic acetylcholine receptor M5 (Rattus norvegicus, UniProt P08911); experiment: Activity at rat muscarinic acetylcholine receptor subtype 5 expressed in CHO cells by calcium mobilization assay; type: functional, cell-based; in short: as §2
T4 sequence (P08911 whole entry): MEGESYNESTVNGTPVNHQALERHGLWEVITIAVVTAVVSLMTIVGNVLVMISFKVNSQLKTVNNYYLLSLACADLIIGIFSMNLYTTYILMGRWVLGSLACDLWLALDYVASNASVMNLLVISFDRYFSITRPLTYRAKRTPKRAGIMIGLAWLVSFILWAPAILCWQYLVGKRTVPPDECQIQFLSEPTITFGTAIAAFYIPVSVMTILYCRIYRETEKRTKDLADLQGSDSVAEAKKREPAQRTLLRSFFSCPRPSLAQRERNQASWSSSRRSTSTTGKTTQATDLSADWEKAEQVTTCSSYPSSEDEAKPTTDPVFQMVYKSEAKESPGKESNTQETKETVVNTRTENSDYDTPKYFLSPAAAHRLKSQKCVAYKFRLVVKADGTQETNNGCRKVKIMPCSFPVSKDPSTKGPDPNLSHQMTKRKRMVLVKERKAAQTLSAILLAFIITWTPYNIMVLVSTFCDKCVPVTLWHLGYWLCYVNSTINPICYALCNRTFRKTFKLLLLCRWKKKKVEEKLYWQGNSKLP

[10] = target: T5, Muscarinic acetylcholine receptor M5 (Homo sapiens, UniProt P08912); experiment: Positive allosteric modulator activity at human muscarinic acetylcholine receptor subtype 5 expressed in CHO cells by calcium mobilization assay; type: functional, cell-based; settings: read-out: EC50
T5 sequence (P08912 whole entry): T1 sequence (whole entry)

[11] = Fraction unbound in rat brain at 5 uM incubated for 4 hrs at 37 degC by equilibrium dialysis based LC/MS/MS analysis; type: ADME, tissue-based; in short: as §1

CCN(Cc1ccccc1C(F)(F)F)C(=O)C1CCN(S(=O)(=O)c2ccc3[nH]ncc3c2)CC1
Vd [1]: 1.6 L/kg
%max [2]: 97.1%
fold change (FC) [3]: 15
Fu (Plasma [4]): 0.014
EC50 [5]: > 30000 nM
Fu (Plasma [6]): 0.015
EC50 [7]: > 30000 nM
%max [8]: 96%
K(p,uu,brain) (Rattus norvegicus): 0.28
EC50 [9]: 610 nM
EC50 [10]: 190 nM
Fu [11]: 0.011

— ChEMBL document CHEMBL3352313 (J Med Chem, 2014)
